Each structure is given as a SMILES string. Active and inactive are the calls of the source. No cut-off for these calls is given here.

In assay [1] the target is T1, Alpha-2 adrenergic receptor (Mus musculus) (UniProt P30545+Q01338+Q01337). Kind of assay: Presynaptic alpha-2 adrenergic receptor from mouse vas deferens agonistic activity relative to clonidine = 1. It is filed as functional, tissue-based. The gist of the method:
(§1)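 Isolated tissue agonist test, potency compared directly with the standard in the same experiment. Standard dose-response curves were run before and after the test compound's curve. Rat anococcygeus (male Sprague-Dawley, 200-250 g; Krebs, 30 °C, 95% O2/5% CO2) was compared with phenylephrine. Field-stimulated mouse vas deferens (0.1 Hz, Mg-free Krebs, 30 °C) was compared with clonidine.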

The target of assay [2] is T2, Adrenergic receptor alpha-1 (Rattus norvegicus) (UniProt P15823+P23944+P43140). As to the kind of experiment: In vitro inhibition of the contractile effect of phenylephrine on the isolated rat anococcygeus; potency relative to idazoxan; Inactive. It counts as functional.
In assay [3] the target is T2, Adrenergic receptor alpha-1 (Rattus norvegicus). Kind of assay: Agonism in vitro at Alpha-1 adrenoceptor determined in rat anococcygeus preparation. It counts as functional. The gist of the method: as §1
The target in assay [4] is T1, Alpha-2 adrenergic receptor (Mus musculus). As to the kind of experiment: Ability to antagonize the inhibitory effect of clonidine on the mouse vas deferens is the presynaptic alpha-2 adrenergic receptor antagonist potency relative to idazoxan = 1. It is filed as functional, tissue-based. The method, boiled down:
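Male adult mouse vasa deferentia (MFI >30 g), 0.5 g initial tension, Mg-free Krebs, 30 °C, 95% O2/5% CO2. Field stimulation at 0.1 Hz, 3-ms pulses, 100-140 V set to give ~100-mg twitch, recorded isometrically.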

For assay [5] the target is unchanged. Kind of assay: Presynaptic alpha-2 adrenergic receptor agonistic activity in mouse vas deferens relative to clonidine. It is filed as functional, tissue-based. The gist of the method:
as §1

Assay [6] concerns the target T2, Adrenergic receptor alpha-1 (Rattus norvegicus). As to the kind of experiment: Agonism at Alpha-1 adrenoceptor determined in rat anococcygeus preparation; Inactive. It is filed as functional. The method, boiled down:
as §1

Assay [7] has the same target. Kind of assay: In vitro inhibition of the contractile effect of phenylephrine on the isolated rat anococcygeus; potency relative to idazoxan. It counts as functional.
The nature of assay [8]: Selectivity between pre- and post-synaptic sites of action. It is filed as functional.

T1 sequence (P30545 whole entry, looked up): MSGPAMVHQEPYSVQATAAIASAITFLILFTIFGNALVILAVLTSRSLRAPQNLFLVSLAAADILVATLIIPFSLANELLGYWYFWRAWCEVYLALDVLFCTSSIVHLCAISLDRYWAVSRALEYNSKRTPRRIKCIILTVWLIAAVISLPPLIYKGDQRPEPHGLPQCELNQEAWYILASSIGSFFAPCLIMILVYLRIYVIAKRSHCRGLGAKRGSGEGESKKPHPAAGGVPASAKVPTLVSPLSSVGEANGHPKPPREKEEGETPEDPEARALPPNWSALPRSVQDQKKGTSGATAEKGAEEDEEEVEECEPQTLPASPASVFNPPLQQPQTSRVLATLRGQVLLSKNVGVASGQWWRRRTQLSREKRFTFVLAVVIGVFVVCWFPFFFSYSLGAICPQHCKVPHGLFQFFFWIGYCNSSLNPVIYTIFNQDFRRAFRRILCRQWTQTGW
T1 sequence (Q01337 whole entry, looked up): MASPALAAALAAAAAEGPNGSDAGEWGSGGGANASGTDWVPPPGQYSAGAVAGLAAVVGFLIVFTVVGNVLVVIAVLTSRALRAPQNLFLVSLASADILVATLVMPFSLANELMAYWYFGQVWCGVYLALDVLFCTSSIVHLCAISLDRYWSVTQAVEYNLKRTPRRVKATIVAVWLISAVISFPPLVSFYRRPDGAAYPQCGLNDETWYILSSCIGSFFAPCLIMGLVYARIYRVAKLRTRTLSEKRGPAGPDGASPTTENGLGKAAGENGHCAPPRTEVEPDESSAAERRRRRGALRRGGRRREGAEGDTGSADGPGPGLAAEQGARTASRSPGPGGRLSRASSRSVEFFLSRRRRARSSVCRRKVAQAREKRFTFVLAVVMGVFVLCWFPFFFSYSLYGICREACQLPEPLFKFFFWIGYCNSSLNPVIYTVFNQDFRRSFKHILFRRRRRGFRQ
T1 sequence (Q01338 whole entry, looked up): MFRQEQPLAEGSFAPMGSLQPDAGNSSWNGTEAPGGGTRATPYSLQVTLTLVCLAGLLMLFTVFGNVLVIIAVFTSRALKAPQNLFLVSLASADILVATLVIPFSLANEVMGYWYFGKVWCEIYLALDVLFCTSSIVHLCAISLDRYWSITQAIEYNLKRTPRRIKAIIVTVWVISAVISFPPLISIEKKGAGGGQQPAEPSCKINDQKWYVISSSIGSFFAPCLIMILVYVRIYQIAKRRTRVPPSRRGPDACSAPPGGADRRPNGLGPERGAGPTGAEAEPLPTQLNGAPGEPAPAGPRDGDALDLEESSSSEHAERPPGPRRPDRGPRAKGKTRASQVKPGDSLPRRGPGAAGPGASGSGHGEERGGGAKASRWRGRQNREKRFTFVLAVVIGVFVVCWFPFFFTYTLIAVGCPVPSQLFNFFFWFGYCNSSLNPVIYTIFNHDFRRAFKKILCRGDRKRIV

Take `Clc1cccc2c1CC(C1=NCCN1)O2` (centres undefined): in assay [1], the Agonist potency entry is “inactive”. For the same molecule, in assay [2], the Antagonist potency entry was “inactive”. The same molecule gave an Agonist potency in assay [3] of 1. The Antagonist potency in assay [4] was 2.

In the case of `c1ccc2oc(C3=NCCN3)cc2c1`, the Agonist potency was less than 0.001 in assay [3] and less than 0.0003 in assay [5]. Moreover, the Antagonist potency in assay [4] was 0.01.

For the molecule `Cc1cc(C)c2c(c1)CC(C1=NCCN1)O2` (centres undefined), the Agonist potency entry in assay [1] is “inactive”. The Antagonist potency entry in assay [2] is “inactive”. In addition, the Agonist potency in assay [3] came out at 0.03. Besides, the Antagonist potency in assay [4] is 0.3.

As for `Oc1ccc2c(c1)CC(C1=NCCN1)O2` (centres undefined), in assay [2], the Antagonist potency entry is “inactive”. Besides, the Agonist potency in assay [3] worked out at 0.25; in assay [5], 0.02. Also, in assay [4], the Antagonist potency was found to be 0.02.

Regarding `Fc1ccc2c(c1)CC(C1=NCCN1)O2` (centres undefined), the Agonist potency result in assay [1] and in assay [6] was “inactive” in each case. Further, the Antagonist potency is 1.07 in assay [4] and 5.6 in assay [7]. Moreover, in assay [8], the Ratio is 0.2.

For `Oc1cccc2c1OC(C1=NCCN1)C2` (centres undefined), in assay [1], the Agonist potency result was “inactive”. In addition, the Antagonist potency result in assay [2] is “inactive”. Moreover, the Agonist potency in assay [3] came to 0.24. Also, the Antagonist potency in assay [4] turned out to be 0.04.

Take `COc1ccc2c(c1)OC(C1=NCCN1)C2` (centres undefined): the Agonist potency entry in assay [1] and in assay [6] was “inactive” each time. Besides, the values for the Antagonist potency in assay [4] and in assay [7] were 0.07 and 0.35, respectively. In addition, in assay [8], the Ratio worked out at 0.2.

Consider `Cc1cccc2c1CC(C1=NCCN1)O2` (centres undefined), for which the Antagonist potency result in assay [2] was “inactive”. The Agonist potency in assay [3] worked out at 1.3; in assay [5] it was 0.2. Moreover, the Antagonist potency in assay [4] turned out to be 0.1.

`CC1(C2=NCCN2)Oc2ccccc2O1`: in assay [1], the Agonist potency entry was “inactive”. The Agonist potency in assay [3] worked out at 0.05. The Antagonist potency is 0.001 in assay [4] and 0.01 in assay [7]. In addition, the Ratio in assay [8] was 0.1.

Consider `c1ccc2c(c1)OC(C1=NCCN1)O2`, for which the Agonist potency entry in assay [1] was “inactive”. Moreover, the Antagonist potency result in assay [2] was “inactive”. This molecule came in with an Agonist potency in assay [3] of 0.005. Moreover, in assay [4], the Antagonist potency was found to be 0.001.

On to `Cc1ccc2c(c1)OC(C1=NCCN1)C2` (centres undefined), for which the Agonist potency entry in assay [1] and in assay [6] was “inactive” each time. Further, the values for the Antagonist potency in assay [4] and in assay [7] were 0.46 and 2.25, respectively. Besides, the Ratio in assay [8] stood at 0.2.

`Brc1ccc2c(c1)CC(C1=NCCN1)O2` (centres undefined): in assay [2], the Antagonist potency result is “inactive”. Further, the figures for the Agonist potency in assay [3] and in assay [5] were 0.026 and less than 0.001, respectively. The molecule also displayed an Antagonist potency in assay [4] of 0.2.

As for `Cc1ccc2c(c1)CC(C1=NCCN1)O2` (centres undefined), the Agonist potency entry in assay [1] and in assay [6] was “inactive” in each case. Moreover, the figures for the Antagonist potency in assay [4] and in assay [7] were 1 and 2.25, respectively. The Ratio in assay [8] is 0.44.

As to `c1ccc2c(c1)CC(C1=NCCN1)S2` (centres undefined), in assay [6], the Agonist potency result was “inactive”. The Antagonist potency in assay [4] was 0.1; in assay [7] it was 0.69. In assay [5], this molecule showed an Agonist potency of 0.001. Moreover, in assay [8], the Ratio was found to be 0.14.

In the case of `Cc1cc2c(cc1C)OC(C1=NCCN1)C2` (centres undefined), the Agonist potency result in assay [1] and in assay [6] was “inactive” in each case. For the same molecule, the Antagonist potency turned out to be 0.7 in assay [4] and 0.9 in assay [7]. In addition, the Ratio in assay [8] is 0.8.

As for `Clc1ccc2c(c1Cl)OC(C1=NCCN1)C2` (centres undefined), in assay [2], the Antagonist potency entry was “inactive”. For the same molecule, the Agonist potency in assay [3] stood at 0.001; in assay [5], 0.03. In assay [4], this molecule returned an Antagonist potency of 0.12.

Turning to `c1ccc2c(c1)OCCC(C1=NCCN1)O2` (centres undefined), the Agonist potency entry in assay [1] was “inactive”. The Antagonist potency result in assay [2] is “inactive”. This molecule came in with an Agonist potency in assay [3] of less than 0.0005. The Antagonist potency in assay [4] was found to be 0.04.

On to `Cc1ccc(C)c2c1CC(C1=NCCN1)O2` (centres undefined), for which, in assay [2], the Antagonist potency entry is “inactive”. Also, the Agonist potency amounted to 0.5 in assay [3] and 0.14 in assay [5]. This molecule also gave an Antagonist potency in assay [4] of 0.03.

For the molecule `Oc1ccc2c(c1)OC(C1=NCCN1)C2` (centres undefined), the Antagonist potency result in assay [2] is “inactive”. The results for the Agonist potency in assay [3] and in assay [5] were 1.5 and 0.02, respectively. In assay [4], this molecule yielded an Antagonist potency of 0.04.

On to `c1ccc2c(c1)CC(C1=NCCN1)CO2` (centres undefined), for which the Agonist potency entry in assay [1] and in assay [6] was “inactive” each time. Besides, the results for the Antagonist potency in assay [4] and in assay [7] were 0.01 and 1, respectively. The Ratio in assay [8] worked out at 0.01.

For the molecule `COc1cccc2c1OC(C1=NCCN1)C2` (centres undefined), the Agonist potency entry in assay [1] was “inactive”. Further, in assay [2], the Antagonist potency entry is “inactive”. Besides, the Agonist potency in assay [3] stood at 0.3. Moreover, the Antagonist potency in assay [4] is 0.07.

As for `CC(=O)c1ccc2c(c1)CC(C1=NCCN1)O2` (centres undefined), the Agonist potency entry in assay [1] was “inactive”. In assay [2], the Antagonist potency result was “inactive”. The Agonist potency in assay [3] came out at 0.02. In assay [4], this molecule had an Antagonist potency of 0.003.

As to `Clc1cc(Cl)c2c(c1)CC(C1=NCCN1)O2` (centres undefined), in assay [2], the Antagonist potency entry is “inactive”. Further, the Agonist potency in assay [3] is 0.14; in assay [5], less than 0.0001. The Antagonist potency in assay [4] stood at 0.06.

Regarding `c1ccc2sc(C3=NCCN3)cc2c1`, the Agonist potency result in assay [1] and in assay [6] was “inactive” in each case. The Antagonist potency in assay [4] stood at 0.001; in assay [7], 0.05. Also, the Ratio in assay [8] amounted to 0.02.

With `c1ccc(CCC2(C3=NCCN3)Cc3ccccc3O2)cc1` (centres undefined), the Agonist potency result in assay [1] and in assay [6] was “inactive” throughout. Further, the Antagonist potency in assay [4] and in assay [7] was 0.07 in each case. Further, in assay [8], the Ratio was found to be 1.

On to `c1ccc2c(c1)CCC(C1=NCCN1)O2` (centres undefined), for which the Agonist potency entry in assay [1] and in assay [6] was “inactive” in each case. Further, the Antagonist potency in assay [4] worked out at 0.01; in assay [7] it was 1. Further, the Ratio in assay [8] came out at 0.01.

For the molecule `CC1c2ccccc2OC1C1=NCCN1` (centres undefined), the Agonist potency entry in assay [1] and in assay [6] was “inactive” each time. Also, the Antagonist potency in assay [4] is 0.03; in assay [7], 0.1. The Ratio in assay [8] was 0.3.

Source of the values: ChEMBL document CHEMBL1122643, “Alpha-adrenoreceptor reagents. 2. Effects of modification of the 1,4-benzodioxan ring system on alpha-adrenoreceptor activity” (J Med Chem, 1984).
